# Source: PubChem BioAssay (several laboratories)
# This is a sample that favours compounds with a hit; in the whole collection about 4% have one here.
# TAAR1 agonist: human TAAR1 agonism; AID 624467; CHO RD-HGA16 TAAR1, Fluo-8 calcium fluorescence; vehicle wells 0%, saturating PEA agonist 100%; activation, % at 3 µM; Q96RJ0; 360,000 compounds, 0.99% hits;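 active = activation above the mean activation of all test compounds in the run plus 3 SD, cut at about 38% in these data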
# Target sequence (Q96RJ0 whole entry, looked up): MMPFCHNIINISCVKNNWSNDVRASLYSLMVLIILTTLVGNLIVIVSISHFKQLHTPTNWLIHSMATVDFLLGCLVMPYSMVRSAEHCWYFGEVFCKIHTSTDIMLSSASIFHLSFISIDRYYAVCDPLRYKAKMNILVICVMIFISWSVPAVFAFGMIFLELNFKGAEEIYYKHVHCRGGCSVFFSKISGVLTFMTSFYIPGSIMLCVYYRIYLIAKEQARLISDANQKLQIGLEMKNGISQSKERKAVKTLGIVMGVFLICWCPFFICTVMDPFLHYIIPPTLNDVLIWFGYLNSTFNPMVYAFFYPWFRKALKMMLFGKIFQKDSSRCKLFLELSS
#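 Test system: RD-HGA16 (CHO) cells co-expressing Gα16 and hTAAR1 | Doses: Single dose, 3 µM | Schedule: 17-24 h seeding, 75 min 37 °C dye, 30 min RT | Evaluation: % activation from peak over basal fluorescence ratio, DMSO-to-PEA scaled | Technique: Kinetic Fluo-8 calcium fluorescence | Benchmarks: Low control DMSO, high control PEA (EC100)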
# TAAR1 antag: human TAAR1 antagonism; CHO RD-HGA16 TAAR1, Fluo-8 calcium fluorescence, antagonist; inhibition, % at 3 µM; 360,000 compounds, 1.5% hits;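 active = inhibition above a per-plate cutoff, the mean inhibition of test compounds on that plate plus 3 SD, cut at about 49% in these data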;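 note: 0% = DMSO plus EC80 beta-PEA response and 100% = DMSO alone without agonist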
#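 Assay system: RD-HGA16 CHO cells with stable hTAAR1 and Gα16 / Reagent: EC80 β-phenethylamine stimulus / Doses: 3 µM, single point / Timing: dye loading 75 min at 37 °C, then 30 min room temperature / Measured by: Fluo-8 intracellular calcium dye fluorescence, real-time kinetic reads / Controls: vehicle wells and EC80 agonist wells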
# DAGLB inh: blocks human DAGLB lipase activity. HEK293T DAGLB membrane lysate, EnzChek fluorogenic substrate. 340,000 compounds, 0.059% hits. inhibition, % at 5.17 µM. Q8NCG7; in the data active = inhibition above about 34%;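 note: 0% = enzyme with vehicle and 100% = wells lacking enzyme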
# GPR7 antagonist: human neuropeptides B/W receptor 1 antagonism; 290,000 compounds, 1.1% hits; GPR7-expressing cells, fluorescence antagonist assay; inhibition, % at 4.4 µM; P48145; AID 1861; in the data active = inhibition above about 16%, passing the limit was not always enough;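 note: cells stimulated with the agonist NPW; 0% = agonist with vehicle and 100% = vehicle without agonist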
# Target sequence (P48145 whole entry, looked up): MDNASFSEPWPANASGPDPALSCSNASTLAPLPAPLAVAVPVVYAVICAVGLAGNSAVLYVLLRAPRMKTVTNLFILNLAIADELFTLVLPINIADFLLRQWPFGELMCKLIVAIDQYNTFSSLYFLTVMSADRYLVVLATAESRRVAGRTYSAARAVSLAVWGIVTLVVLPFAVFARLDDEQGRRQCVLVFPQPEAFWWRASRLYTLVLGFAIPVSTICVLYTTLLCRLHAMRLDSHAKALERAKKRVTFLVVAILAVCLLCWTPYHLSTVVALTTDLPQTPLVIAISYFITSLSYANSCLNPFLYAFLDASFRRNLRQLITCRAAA
# MPTP block: permeability transition pore inhibition | isolated mouse mitochondria, Ca2+ swelling absorbance, 30 min | inhibition, % at 10 µM | 360,000 compounds, 1.4% hits | AID 602449;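 active = inhibition of 50% or more, scaled per plate between neutral and stimulator controls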;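 note: 0% = DMSO wells given calcium and 100% = 1 mM EGTA wells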
# GPR7 antag cf: human GPR7 antagonism, confirmation assay. inhibition, % at 4.4 µM. 2,400 compounds, 52% hits. shares compounds with GPR7 antagonist. GPR7-expressing cells, calcium fluorescence antagonist mode; in the data active = inhibition above about 24%;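 note: stimulated with the GPR7 agonist NPW; 0% = agonist plus vehicle and 100% = vehicle alone without agonist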
# MCHR1 antag: antagonizes human MCHR1, a GPR7 antagonist counter-screen. 2,400 compounds, 62% hits. inhibition, % at 4.4 µM. AID 2148. shares compounds with GPR7 antagonist. MCHR1-expressing cells, fluorescence antagonist assay; in the data active = inhibition above about 22%;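 note: 0% = vehicle with agonist and 100% = vehicle without agonist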
# An asterisk follows results filed as active; · = no result given.
SMILES,TAAR1 agonist,TAAR1 antag,DAGLB inh,GPR7 antagonist,MPTP block,GPR7 antag cf,MCHR1 antag
O=C(Nc1ccc2c(c1)OCCO2)NC1(C(F)(F)F)Oc2ccccc2O1,1.4,16.0,-5.9,-11.4,1.2,·,·
COc1ccc(C(=O)NCCS(=O)(=O)N2CCCC2)cc1,6.1,0.7,-2.8,·,-2.4,·,·
c1ccc(CCC2Cc3ccccc3N2)cc1 (stereo unspecified),-2.0,11.9,-6.8,·,0.6,·,·
NC(=O)N/N=C/c1coc2ccc(O)cc2c1=O,1.6,2.1,-0.3,21.4*,1.9,4.7,4.3
COc1ccccc1NC(=O)Oc1cccc(OC(=O)c2ccccc2)c1,-2.7,12.1,-5.2,21.3,0.4,10.2,20.5
Cc1ccc(OCCOCCNC(C)C)c(Br)c1,8.4,-8.6,2.7,-5.7,-0.9,·,·
Cc1ccc(C(OCC(O)CNCc2ccc(F)cc2)c2ccccc2)cc1 (stereo unspecified),40.1*,32.4,-6.5,40.6*,7.8,30.2*,65.0*
O=C1NC[C@@H](CCCCN2CCN(CCc3ccccc3)C(=O)C2=O)N(CC2CCCCC2)C1=O,1.4,-17.2,·,·,-0.3,·,·
O=C(CSc1ccccc1)Nc1ccc2c(c1)C(=O)NC2=O,6.6,4.6,-1.2,26.6*,-0.2,37.0*,36.0*
O/N=C/c1ccccc1OCc1ccc(Cl)cc1,7.9,-8.5,-5.4,26.6*,5.6,7.5,11.8
Clc1cccc(-c2sc(Nc3ccccc3)n[n+]2-c2ccccc2)c1Cl,5.6,22.3,0.8,-5.9,45.2,·,·
COC(=O)[C@]12C[C@H](CC(=O)NCC3CCCCC3)C(=O)N(CCC3=CCCCC3)C1=C[C@H](C(C)(C)C)O[C@@H]2C,-1.3,-23.7,·,·,·,·,·
O=C(c1ccc2c(c1)OCO2)N(CC1CCCO1)C1(C(=O)NC2CCCCC2)CCCCC1 (stereo unspecified),2.6,-18.9,-4.1,33.7*,1.4,28.5*,29.8*
CN(C)CCN(C(=O)/C=C/c1cccs1)c1nc2ccc(Br)cc2s1,5.9,56.2*,-0.7,25.0*,6.4,58.9*,67.8*
CC(C)(C)NC(=O)C(c1ccco1)N(Cc1ccc(F)cc1)C(=O)c1snc(C(N)=O)c1N (stereo unspecified),10.6,22.8,3.9,-5.9,-0.8,·,·
CC(C(=O)Nc1c2c(cc3c1CCC3)CCC2)N1CCCC1 (stereo unspecified),0.1,-5.0,-1.2,32.1*,0.1,20.7,28.2*
CN1C(=O)[C@H]2[C@@H](c3ccc(C(F)(F)F)cc3)N[C@]3(CCCN(CC4CCCCC4)C3=O)[C@H]2C1=O,-1.5,-10.8,-3.0,·,-0.6,·,·
COC(=O)CSc1nc(N)c(C#N)c(CC(C)C)c1C#N,5.8,-10.9,-6.2,26.1*,0.2,9.3,13.1
CC1CN(c2oc(COc3ccc(Cl)cc3Cl)nc2C#N)CC(C)O1 (stereo unspecified),-1.2,0.7,-13.8,40.2*,-5.9,23.9*,27.7*
CC(=O)c1ccc(C(=O)Nc2ccc3c(c2)C(=O)NC3=O)cc1,0.5,10.5,4.1,22.2*,0.1,-11.2,5.8
COC(=O)c1ccc(C2C(Oc3ccccc3)C(=O)N2CCc2ccc(F)cc2)cc1 (stereo unspecified),8.2,10.3,-3.5,-1.1,-0.9,·,·
C[C@@H]1CN([C@@H](C)CO)C(=O)c2cc(NC(=O)c3ccccc3)ccc2O[C@@H](C)CCCCO[C@@H]1CN(C)Cc1ccc(C(F)(F)F)cc1,-1.4,-33.9,-10.4,·,-0.6,·,·
CCn1c(CNc2ccc(Cl)cc2)nnc1SCc1ccc(Cl)cc1,13.1,18.9,-9.0,34.4*,3.4,40.8*,45.1*
COC(=O)CCS(=O)(=O)c1nc(-c2ccccc2)cc(C(F)(F)F)n1,·,·,-9.4,15.3,-1.0,·,·
O=C(Nc1nnc(SCc2ccc(Cl)cc2)s1)c1cnccn1,7.8,-10.9,6.7,-4.6,1.0,·,·
SMILES,TAAR1 agonist,TAAR1 antag,DAGLB inh,GPR7 antagonist,MPTP block,GPR7 antag cf,MCHR1 antag
COc1ccc(/C=C2/CC/C(=C\c3ccc(OC)c(OC)c3OC)C2=O)c(OC)c1OC,-0.3,9.2,-5.5,22.9*,-0.4,-1.0,67.0*
COc1ccc(S(=O)(=O)NCc2ccccn2)cc1OC,-0.8,-3.0,0.1,-0.6,0.2,·,·
CCC(C)(C(=O)NC1CCCCC1)N(Cc1ccco1)C(=O)Cc1cccs1 (stereo unspecified),-1.8,7.4,-1.9,40.5*,-0.8,49.7*,27.3*
COc1cc(C=C2NC(=O)NC2=O)ccc1O,0.1,-1.2,0.8,·,-0.3,·,·
COc1ccc(Nc2cc(C)nc3ncnn23)c(OC)c1,2.1,-7.9,-1.8,-3.8,-2.8,·,·
Cc1cc(=O)oc2ccc(OCC(=O)N(Cc3ccc(F)cc3)Cc3ccco3)cc12,12.2,69.6*,-1.0,34.1*,0.5,37.9*,68.4*
COc1ccc(-c2cc(C(=O)Nc3c(C)n(C)n(-c4ccccc4)c3=O)c3ccccc3n2)cc1OC,16.8,54.6*,1.8,-8.7,-0.3,·,·
CCN(CC(=O)Nc1c(F)cccc1F)C(=O)c1ccc(Cl)c(S(=O)(=O)N2CCCCC2)c1,0.3,-3.9,-0.4,35.1*,-0.4,13.4,49.5*
CCC(c1nnnn1Cc1ccco1)N1CCN(C(=O)c2ccco2)CC1 (stereo unspecified),6.9,9.8,1.4,-13.0,-0.1,·,·
CN1C(=O)C(CC(=O)Nc2ccc(F)cc2)N(CCCc2ccccc2)C1=S (stereo unspecified),25.6,16.1,-8.1,26.5*,-10.8,23.8*,41.1*
Cc1ccsc1C(=O)NNC(=O)C1CCCCC1C(=O)O (stereo unspecified),0.9,2.9,-2.8,22.8*,-2.8,-7.2,7.3
CC(C)Oc1ccc(C(CCN)C2CCCCC2)cc1 (stereo unspecified),47.5*,11.3,-1.7,55.0*,1.0,48.8*,67.0*
CN1C(=O)C(/C(N)=N/NC(=O)c2ccccc2)C2CC1(C)Oc1ccccc12 (stereo unspecified),1.7,-8.5,-0.6,98.6*,-0.2,8.8,-3.5
O=C(CSc1nnc(-c2ccc(Cl)cc2)n1Cc1ccco1)NCc1ccc2c(c1)OCO2,6.7,-6.5,-2.0,33.8*,-0.5,32.2*,24.4*
O=C(/C=C/c1cccc(Cl)c1)Nc1ncccn1,1.7,9.8,-3.2,-8.6,-1.0,·,·
Nc1nc2c(ncn2[C@@H]2O[C@H](C(=O)N[C@H](Cc3ccccc3)C(=O)NCc3ccccc3)[C@@H](O)[C@H]2O)c(=O)[nH]1,0.7,-2.8,·,·,·,·,·
COC(=O)C1=C[C@@H](C(=O)OC)[C@@H]2C3=C(C(=O)C2(C)C)[C@H](C)n2c(=O)n(-c4ccccc4)c(=O)n2[C@@H]3C1,5.2,-8.9,-2.4,·,-0.5,·,·
Cc1ccc(/C(N)=N/OC(=O)c2cccc(Cn3cc(C(F)(F)F)ccc3=O)c2)cc1,2.8,-4.1,-14.5,21.2*,2.0,-6.8,23.2*
